Measurements collected from several papers.
Compare with care: the assays were run in different laboratories.
Target: Serine/threonine-protein kinase PAK 5 (PAK5, Homo sapiens, UniProt Q9P286)

CS(=O)(=O)c1cc(C2(NC(=O)c3cncc4c3cnn4-c3ccc(F)cc3)CC2)ccn1  remaining binding (cell-free assay; competition with immobilised ligand; 1 µM): 100%
O=C(NCCCN1CCOCC1)c1ccc(Nc2nccc(-c3cc4ccccc4s3)n2)cc1  remaining binding (binding; competition with immobilised ligand; 1 µM): 81%
CN(C)c1ncnc(-c2ccc3nc(Nc4cc(CN5CCN(C(=O)CC(F)(F)F)CC5)ccn4)[nH]c3c2)c1Cl  remaining binding (cell-free assay; competition with immobilised ligand; 1 µM): 85%
c1cncc(-c2cccc(Nc3nccc(NC4CCCCC4)n3)c2)c1  remaining binding (binding; competition with immobilised ligand; 10 µM): 76%
O=C(NCCCC1CCCCC1)c1ccc(CNC(=O)c2cnn(-c3ccccc3)c2C(F)(F)F)cc1  remaining binding (cell-free assay; competition with immobilised ligand; 0.1 µM): 100%
CN(C)c1nccc(-c2cnn3ncccc23)n1  remaining binding (binding; 1 µM): 92%
CNC(=O)[C@@H]1CC[C@@H](n2c(-c3ccc4cnccc4c3)nc3ccc(C(=O)NCc4cccc(C(N)=O)c4)cc32)C1  remaining binding (binding; competition with immobilised ligand; 1 µM): 100%
O=C(NCC1CCOCC1)c1n[nH]cc1NC(=O)c1c(F)cccc1F  remaining binding (binding; competition with immobilised ligand; 1 µM): 79%
O=C(NCCCN1CCOCC1)c1ccc(Nc2ncc(Cl)c(-c3ccc(Cl)s3)n2)cc1  remaining binding (binding; competition with immobilised ligand; 1 µM): 73%
C[C@@H]1CCN(c2nccc(-c3cnn4ncccc34)n2)C1  remaining binding (binding; 1 µM): 90%
COc1ccc2c(c1)O[C@H](c1ccc(OC)c(OC)c1)C[C@@H]2NC(=O)C1(c2ccc3c(c2)OC(F)(F)O3)CC1  remaining binding (cell-free assay; competition with immobilised ligand; 1 µM): 100%
F[C@@H]1CCN(c2nccc(-c3cnn4ncccc34)n2)C1  remaining binding (binding; 1 µM): 100%
COc1ccc2c(O[C@@H]3C[C@H]4C(=O)N[C@]5(C(=O)O)CC5/C=C\CCCCC[C@H](NC(=O)OC5CCCC5)C(=O)N4C3)cc(-c3csc(NC(=O)C(C)C)n3)nc2c1C (stereo partly drawn)  remaining binding (cell-free assay; competition with immobilised ligand; 1 µM): 100%
FC(F)(F)Oc1cccc(-c2cnc3ccc(-c4ccncc4)nn23)c1  remaining binding (cell-free assay; competition with immobilised ligand; 5 µM): 43%
COc1cnc(Nc2cccc(S(N)(=O)=O)c2)nc1N1CCN(c2ccccc2)CC1  remaining binding (binding; competition with immobilised ligand; 1 µM): 69%
N[C@H]1CCN(c2nccc(-c3cnn4ncccc34)n2)C1  remaining binding (binding; 1 µM): 100%
CNCc1ccccc1-c1csc([C@H](C)Nc2nc(C)nc3cc(OC)c(OC)cc23)c1  remaining binding (cell-free assay; competition with immobilised ligand; 1 µM): 100%
Cc1cnn2ncc(-c3ccnc(N(C)C)n3)c2c1  remaining binding (binding; 1 µM): 0%
COc1ncc2cc3ccccc3nc2c1C#N  remaining binding (cell-free assay; competition with immobilised ligand; 5 µM): 100%
c1cnn2ncc(-c3ccnc(N4CCC45COC5)n3)c2c1  remaining binding (binding; 1 µM): 85%
O=C(c1ccc(Nc2ncc(Cl)c(-c3ccc(Cl)s3)n2)cc1)N1CCC(N2CCCC2)CC1  remaining binding (binding; competition with immobilised ligand; 1 µM): 58%
